Hits are enriched below; roughly 1.9% of the tested compounds scored in any of these assays.
SUMO HTRF inh: blocks human SUMOylation mediated by UBC9; P63279; HTRF SUMOylation assay, SAE1/SAE2 + UBC9, in vitro; inhibition, % at 35 µM; 290,000 tested, 0.36% active; AID 2006; in the data active = inhibition above about 50%, passing the limit was not always enough
Target sequence (P63279 whole entry, looked up): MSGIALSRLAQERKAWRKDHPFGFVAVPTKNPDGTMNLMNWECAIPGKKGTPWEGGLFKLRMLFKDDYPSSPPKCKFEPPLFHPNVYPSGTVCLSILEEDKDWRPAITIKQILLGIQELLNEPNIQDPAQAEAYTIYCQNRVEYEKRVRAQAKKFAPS
T cell modulator: T cell immune modulation candidate; 2C CD8+ T cell-vesicle binding, flow cytometry; stronger effect = lower value; response (vesicle binding), % at 7 µM; 330,000 tested, 0.068% active; AID 2052;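 active = response, share of CD8 T cells binding vesicles, and their 90th percentile fluorescence all below set limits, cut at about 80% in these data, passing the limit was not always enough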;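 also: values below 100% mean blocked vesicle binding to the CD8+ T cells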
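Benchmarks: naked versus QL9-loaded vesicles / Assay system: purified 2C TCR transgenic mouse naive CD8+ T cells / Technique: high-throughput flow cytometry with anti-B7-1 and anti-CD8 staining / Timing: Cell–vesicle co-incubation 1.5 h at 37 °C, staining 20 min on ice / Read-out: percent CD8+ FL2 mean versus row control / Probe or stimulus: QL9-loaded Drosophila micro-vesicles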
p-CIP stab down: lowers stability of the mouse p/CIP coactivator protein. Q05BA5. F442A p/CIP-EGFP cells, EGFP fluorescence, 16 h. decrease of EGFP signal, % at 10 µM. 290,000 tested, 0.01% active. AID 1984;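 active = EGFP signal decrease of at least 30% at 10 µM or well 3 SD below plate mean, unless failing retest; inactive = the rest, including hits failing retest or dose response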
VIM-2 inhibitor: inhibitors of Pseudomonas aeruginosa VIM-2 metallo-beta-lactamase. 290,000 tested, 0.89% active. purified VIM-2, nitrocefin hydrolysis, epi-absorbance fluorescence. inhibition, % at 5.6 µM. AID 1527;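 active = inhibition above the mean of all tested compounds plus 3 SD, cutoff set per screening run, cut at about 7.5% in these data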;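 also: red hydrolysis product quenches plate fluorescence so inhibitors raise well fluorescence; 0% = enzyme with DMSO and 100% = DMSO without enzyme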
CTSL1 counter: counter-screen for PFM18AAP inhibitors: inhibitors of F. hepatica cathepsin L1. recombinant F. hepatica cathepsin L1, Z-Leu-Arg-MCA fluorescence. 300,000 tested, 0.49% active. AID 1906. inhibition, % at 5.96 µM;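 active = inhibition above the mean of all tested compounds plus 3 SD, set per screening campaign, cut at about 17% in these data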;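 also: 0% = plate median of test compound wells and 100% = 1 µM Z-Phe-Ala-diazomethylketone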
IMP-1 inh: blocks Pseudomonas aeruginosa IMP-1 metallo-beta-lactamase. purified IMP-1, nitrocefin hydrolysis, epi-absorbance fluorescence. inhibition, % at 5.6 µM. 290,000 tested, 0.45% active. AID 1556;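 active = inhibition above the mean plus 3 SD of all compounds in the same screening run, cut at about 4.5% in these data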;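 also: 0% = IMP-1 with DMSO and 100% = DMSO wells lacking enzyme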
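system = purified recombinant IMP-1 beta-lactamase | amount = 0.2 nM IMP-1, as dispensed | medium = HEPES buffer pH 7.1 with ZnSO4 and Brij 35 | times = 25 °C, 15 min preincubation, 25 min reaction | detection = plate fluorescence quenching by hydrolysis product, ex 480/em 530 nm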
Starred values were filed as active, the others as inactive; x = not tested or not shown.

SMILES	SUMO HTRF inh	T cell modulator	p-CIP stab down	VIM-2 inhibitor	CTSL1 counter	IMP-1 inh
C=CCn1cc(/C=C/c2cc[n+](C)cc2)c2ccccc21	18	899	-415	10*	2	7.8*
Cc1nc2ccccn2c1-c1csc(Nc2cccc(O)c2)n1	10	x	3	11*	x	-3
O=C(NC(=S)NN1CCCCC1c1cccnc1)c1ccc(Cl)cc1Cl (stereo not given)	1	236	-5	-4	1	-4
CC(C)NC(=O)CSc1nnc2sc3ccccc3n12	9	406	1	-1	-2	-1
C/C(=C\C=C(C#N)C#N)c1cc(C#N)c(N)o1	4	x	-33	-2	x	-2
COc1cc(NC(=O)Cc2cccs2)c(C(=O)O)cc1OC	10	199	-13	-2	0	-2
COc1ccc(-c2csc3nc(-c4cccnc4)nc(Cl)c23)cc1OC	10	150	-12	12*	5	-3
CCOc1ccc(CC(=O)N/N=C/c2cccnc2)cc1OCC	3	233	-10	-1	1	-1
O=C(c1cccs1)N1N=C(c2ccccc2)CC1c1ccccc1O (stereo not given)	66*	276	-8	0	0	0
O=C(Nc1ccc(F)cc1)c1nc2c(nnn2Cc2cccc3ccccc23)c(=O)[nH]1	38	150	-11	-4	5	-2
COc1cc(C(=O)N/N=C2\CCS(=O)(=O)c3ccc(F)cc32)cc(OC)c1OC	15	232	6	-1	3	-3
COc1ccc(-n2c(C)c3c(OC)cccc(=O)c3c2C)cc1	-8	158	-5	3	-5	-1
O=C1c2ccccc2C(=O)C12OC2c1ccc(Cl)cc1 (stereo not given)	x	187	-12	-4	17*	-4
Cc1ccc(NC(=O)CN2C(=O)C3CC=C(Cl)CC3C2=O)cc1 (stereo not given)	13	359	-11	-4	4	-3
O=C(Nc1cccc2c1C(=O)NC2=O)c1cccnc1Cl	28	285	-2	0	-2	-2
CCCN(Cc1nnc(-c2ccccc2Cl)o1)C(=O)COc1ccc(Cl)cc1	x	253	x	x	x	x
Cc1ccccc1N(CC(=O)Nc1ccccc1C(=O)NCc1ccco1)S(=O)(=O)c1ccccc1	-4	301	11	0	3	-3
C=C1c2cc(C)ccc2NC(=O)N1c1ccc(C)cc1	-10	196	-11	-3	-1	-1
CCc1cc2c(=O)n(Cc3ccco3)c(SCC(=O)NCC3CCCO3)nc2s1 (stereo not given)	1	273	-4	1	3	-2
Cc1ccc(N2C=Nc3ccc(C)c4nc(C)cc2c34)cc1	11	230	12	11*	1	-1
Cc1cccc(-n2c(C)n[nH]c2=S)c1	-13	334	-10	8.0*	-3	-2
COc1ccc(N=Cc2nc(-c3ccccc3)oc2OC(=O)c2ccccc2)cc1	1	170	-7	-3	22*	0
O=C(NNC(=S)NC(=O)c1ccco1)c1ccc(F)cc1	18	50*	-11	-2	11	-1
Cc1cc(C)nc(/N=C2\NC(=O)CC(C(=O)O)N2c2ccc(Oc3ccccc3)cc2)n1 (stereo not given)	-2	189	2	-2	37*	-3
Cn1c2ccccc2c(=O)c2ccc(-c3ccc4c(c3)OCO4)cc21	-72	273	3	9.3*	6	-1
SMILES	SUMO HTRF inh	T cell modulator	p-CIP stab down	VIM-2 inhibitor	CTSL1 counter	IMP-1 inh
COc1ccccc1NC(=O)NCc1ccc(C)n1C	18	476	-6	11*	-2	2
CCOC(=O)c1c(NC(C)=O)sc2c(OCC(O)CN(CC)CC)c(Br)ccc12 (stereo not given)	1	292	5	9.3*	5	-2
CC1CCCCC1NC(=O)CN1C(=O)NC(C)(c2cccc(Br)c2)C1=O (stereo not given)	x	202	x	x	x	x
O=[N+]([O-])c1cccc(S(=O)(=O)N2CN(c3ccc(Br)cc3)c3nc4ccccc4nc32)c1	x	186	x	x	x	x
Cc1cccc(N2CCN(CC(=O)Nc3ccc(S(=O)(=O)N4CCOCC4)cc3)CC2)c1C	-10	658	-2	2	-6	4.5*
Nc1nnc(SCC(=O)NC2CCCCCC2)s1	x	185	x	x	0	x
O=C(O)/C=C/C(=O)c1c(-c2ccccc2)[nH]c2ccccc12	10	313	-3	2	58*	1
COc1ccccc1Oc1c(C)oc2c(CN(C)C)c(O)ccc2c1=O	48	321	2	-3	-1	-2
COc1ccc(Br)cc1/C=N/N1C(=O)CSC1=S	-7	152	-3	-1	1	17*
COC(=O)C1CCN(C2=C(NS(=O)(=O)c3ccc(Cl)cc3)C(=O)c3ccccc3C2=O)CC1	31	97	0	8.4*	0	-1
O=C(C/C=N\OCc1c(Cl)cccc1Cl)Oc1ccc(Cl)cc1Cl	19	120	-3	-2	-3	12*
CC(OC(=O)c1ccc([N+](=O)[O-])s1)C(=O)Nc1ncc(Cl)cc1Cl (stereo not given)	-6	158	-2	0	27*	1
Cc1ccc(OCC(=O)Nc2sc3c(c2C#N)CC(C)(C)NC3(C)C)cc1	4	276	-3	-3	3	-3
NC(=O)C1CCN(c2nc(-c3cc4ccccc4o3)cs2)CC1	x	78*	x	x	x	x
Cc1ccc(CCNC(=O)CCCn2nc(C)c3c(C)n(-c4ccc(C)cc4)nc3c2=O)cc1	-4	407	2	0	3	-1
COCCn1c(=NC(=O)c2sc3ccccc3c2Cl)sc2cc(S(N)(=O)=O)ccc21	13	496	-9	-1	22*	-2
NCC[C@H](O)C(=O)N[C@@H]1C[C@H](N)[C@@H](O[C@H]2O[C@H](CN)[C@@H](O)[C@H](O)[C@H]2O)[C@H](O)[C@H]1O[C@H]1O[C@H](CO)[C@@H](O)[C@H](N)[C@H]1O	71*	x	3	-1	x	0
CCOC(=O)N1CCN(c2cc(NCCC(=O)O)c3c4c(onc24)-c2ccccc2C3=O)CC1	-56	490	-11	2	21*	-1
COc1ccc(-n2c(CCc3ccccc3)n[nH]c2=S)cc1	19	678	-9	-1	-1	-3
COc1ccc(-c2cc(C(=O)Nc3cc(S(N)(=O)=O)ccc3C)c3ccccc3n2)cc1OC	x	235	x	x	22*	x
COC(=O)C1=C(C)OC(N)=C(C#N)C1c1cccnc1 (stereo not given)	4	329	-6	-3	-2	-3
CCN(CC)c1ccc(C=C(c2nnnn2-c2ccc(C)cc2)c2nnnn2-c2ccc(C)cc2)cc1	6	171	-26	-3	4	52*
CCOC(=O)c1c(-c2ccco2)csc1NC(=O)COC(=O)c1cnccn1	x	371	x	x	40*	x
N#Cc1c(NCCCO)nc(-c2ccco2)c2c1CCCC2	3	336	9	1	18*	-1
CCOC(=O)/C=C/C(=O)NNC(=O)c1ccccc1Cl	1	189	-2	-2	46*	-4
